# ChEMBL document CHEMBL1124746, “Synthesis and antitumor evaluation in mice of certain 7-deazapurine (pyrrolo[2,3-d]pyrimidine) and 3-deazapurine (imidazo[4,5-c]pyridine) nucleosides structurally related to sulfenosine, sulfinosine, and sulfonosine” (1990)
# Tests used:
# [1] = system: L1210; assay: Tested for post inoculation lifespan in L1210-inoculated mice at dose 288 mg/kg administered intraperitoneally; format: functional, Mus musculus; conditions: route intraperitoneal
# Outline: (§1)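 Female BDF1 mice (~18 g) were inoculated ip on day 0 with 1 × 10⁶ L1210 cells and treated once ip 24 h later with drug in water (0.01 mL/g); saline controls. Groups had six mice. %T/C = mean life span treated / mean life span control × 100, with T/C ≥ 125 taken as significant. Deaths were assigned to leukemia or drug toxicity by timing and necropsy.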
# [2] = system: L1210; assay: Tested for percent of L1210 cells killed by dose 288 mg/kg administered intraperitoneally; format: functional, Mus musculus; conditions: route intraperitoneal
# Outline: (§2)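 Female BDF1 mice (~18 g) were inoculated ip on day 0 with 1 × 10⁶ murine L1210 leukemia cells. They got a single ip bolus 24 h later of drug freshly dissolved in water, at 0.01 mL/g body weight. Controls received saline. The percentage of cells killed was estimated from residual leukemia body burden, using inoculum-response data relating inoculum size to postinoculation life span.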
# [3] = system: L1210; assay: Tested for post inoculation lifespan in L1210-inoculated mice at dose 173 mg/kg administered intraperitoneally; format: functional, Mus musculus; conditions: route intraperitoneal; outline: as §1
# [4] = system: L1210; assay: Tested for percent of L1210 cells killed by dose 173 mg/kg administered intraperitoneally; format: functional, Mus musculus; conditions: route intraperitoneal; outline: as §2
# [5] = system: L1210; assay: Tested for percent of L1210 cells killed by dose 62 mg/kg administered intraperitoneally; format: functional, Mus musculus; conditions: route intraperitoneal; outline: as §2
# [6] = system: L1210; assay: Tested for post inoculation lifespan in L1210-inoculated mice at dose 62 mg/kg administered intraperitoneally; format: functional, Mus musculus; conditions: route intraperitoneal; outline: as §1
# [7] = system: L1210; assay: Tested for percent of L1210 cells killed by dose 104 mg/kg administered intraperitoneally; format: functional, Mus musculus; conditions: route intraperitoneal; outline: as §2
# [8] = system: L1210; assay: Tested for post inoculation lifespan in L1210-inoculated mice at dose 104 mg/kg administered intraperitoneally; format: functional, Mus musculus; conditions: route intraperitoneal; outline: as §1
# [9] = system: L1210; assay: Tested for post inoculation lifespan in L1210-inoculated mice at dose 480 mg/kg administered intraperitoneally; format: functional, Mus musculus; conditions: route intraperitoneal; outline: as §1
# [10] = system: L1210; assay: Tested for percent of L1210 cells killed by dose 480 mg/kg administered intraperitoneally; format: functional, Mus musculus; conditions: route intraperitoneal; outline: as §2
# [11] = system: L1210; assay: Tested for percent of L1210 cells killed by dose 173 mg/kg administered intraperitoneally; conditions: Mus musculus, route intraperitoneal
# [12] = system: L1210; assay: Tested for percent of L1210 cells killed by dose 800 mg/kg administered intraperitoneally; format: functional, Mus musculus; conditions: route intraperitoneal; outline: as §2
# [13] = system: L1210; assay: Tested for post inoculation lifespan in L1210-inoculated mice at dose 800 mg/kg administered intraperitoneally; format: functional, Mus musculus; conditions: route intraperitoneal; outline: as §1
# [14] = system: L1210; assay: Tested for percent of L1210 cells killed by dose 37 mg/kg administered intraperitoneally; format: functional, Mus musculus; conditions: route intraperitoneal; outline: as §2
# [15] = system: L1210; assay: Tested for post inoculation lifespan in L1210-inoculated mice at dose 37 mg/kg administered intraperitoneally; format: functional, Mus musculus; conditions: route intraperitoneal; outline: as §1
compound,measurement,setting,value
NS(=O)(=O)c1ncnc2c1ccn2[C@H]1C[C@H](O)[C@@H](CO)O1,T/C,[1],113%
same,Cells killed,[2],67.94%
Nc1nc([S+](N)[O-])c2ccn([C@@H]3C[C@@H](O)[C@H](CO)O3)c2n1 (stereo partly drawn),T/C,[3],100%
same,Cells killed,[4],0%
OC[C@H]1O[C@@H](n2ccc3c(S)ncnc32)C[C@@H]1O,Cells killed,[5],0%
same,T/C,[6],96%
NSc1ncnc2c1ccn2[C@H]1C[C@H](O)[C@@H](CO)O1,Cells killed,[7],2%
same,T/C,[8],101%
N[S+]([O-])c1ncnc2c1ccn2[C@@H]1C[C@@H](O)[C@H](CO)O1 (stereo partly drawn),T/C,[9],112%
same,Cells killed,[10],60.59%
NSc1nc(N)nc2c1ccn2[C@H]1C[C@H](O)[C@@H](CO)O1,T/C,[3],112%
same,Cells killed,[11],46.64%
Nc1nc(S)c2ccn([C@H]3C[C@H](O)[C@@H](CO)O3)c2n1,Cells killed,[7],35.63%
same,T/C,[8],105%
Nc1cc2c(ncn2C2O[C@H](CO)[C@@H](O)[C@H]2O)c(S)n1 (stereo partly drawn),Cells killed,[7],0%
same,T/C,[8],93%
Nc1nc([S+](N)[O-])c2ccn(C3O[C@H](CO)[C@@H](O)[C@H]3O)c2n1 (stereo partly drawn),T/C,[1],115%
same,Cells killed,[2],76.93%
Nc1cc2c(ncn2C2O[C@H](CO)[C@@H](O)[C@H]2O)c([S+](N)[O-])n1 (stereo partly drawn),Cells killed,[12],16.32%
same,T/C,[13],102%
NSc1nc(N)cc2c1ncn2C1O[C@H](CO)[C@@H](O)[C@H]1O (stereo partly drawn),Cells killed,[5],21.86%
same,T/C,[6],103%
Nc1nc(S(N)(=O)=O)c2ccn(C3O[C@H](CO)[C@@H](O)[C@H]3O)c2n1 (stereo partly drawn),T/C,[9],100%
same,Cells killed,[10],0%
Nc1nc(S)c2ccn(C3O[C@H](CO)[C@@H](O)[C@H]3O)c2n1 (stereo partly drawn),Cells killed,[14],0%
same,T/C,[15],90%
NSc1nc(N)nc2c1ccn2C1O[C@H](CO)[C@@H](O)[C@H]1O (stereo partly drawn),Cells killed,[7],66.6%
same,T/C,[8],111%
